Measured values of several laboratories.
Lines come from different studies, so protocols differ.
Target: Mitogen-activated protein kinase 11 (MAPK11, Homo sapiens, UniProt Q15759)

Compound	test	setting	endpoint	result
Cn1cncc1[C@@](O)(COc1ccc(C#N)cc1-c1ccc(OC(F)(F)F)cc1)c1ccc(C#N)cc1	cell-free assay, competition with immobilised ligand	1 µM	remaining binding	96%
O=c1[nH]c2ccccc2n1C1CCN(Cc2ccc(-c3[nH]c4cc5ncnc5cc4nc3-c3ccccc3)cc2)CC1	cell-free assay	0.5 µM	remaining signal	102%
Cc1nn(C)cc1-c1nc2c(N3CCN(Cc4ccc(Cl)cc4)CC3)c(Cl)cnc2[nH]1	binding, competition with immobilised ligand	1 µM	remaining binding	100%
CC(C)(C)c1cc(C=C(C#N)C#N)cc(Br)c1O	enzyme activity, inhibitor	0.5 µM	remaining activity	100%
Cn1cc(-c2cccc(N3CCc4c(sc5c4CC(C)(C)C5)C3=O)c2CO)cc(Nc2ccncn2)c1=O	enzyme activity, inhibitor	1 µM	inhibition	6%
COc1ncccc1-c1cnn2ccc(N3CCN(C(=O)OC(C)C)CC3)nc12	binding, competition with immobilised ligand	1 µM	remaining binding	89%
Cn1cc(-c2cc(F)cc(N3CCn4c(cc5c4CCCC5)C3=O)c2CO)cc(Nc2ccc(N3CCN(C4COC4)CC3)cn2)c1=O	enzyme activity, inhibitor	0.1 µM	inhibition	11%
Nc1ncc(-c2nc(N3CCOCC3)nc(N3CCOCC3)n2)c(C(F)F)n1	binding, competition with immobilised ligand	10 µM	remaining binding	98%
